An excerpt weighted towards active compounds, which were near 1.8% of everything screened.
CHRM4 antagonist: CHRM4 antagonism in calcium assay. P08173. CHO-hM4 cells, ACh EC80, Fluo-8 calcium fluorescence. inhibition, % at 3 µM. actives 0.73% (n = 360,000). AID 624125;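 active = inhibition above its plate's cutoff, the mean inhibition of sample wells plus 3 SD, cut at about 27% in these data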
M4 ag: agonists of human muscarinic M4 receptor (CHRM4) | P08173 | CHO-K1 hM4/Gqi5, Fluo-8 calcium fluorescence; vehicle 0%, full acetylcholine response 100% | activation, % at 3 µM | actives 0.14% (n = 360,000) | AID 624127;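 active = activation above the run mean over all test wells plus 3 SD, cut at about 32% in these data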;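 note: peak over basal fluorescence ratio per well then scaled between controls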
M4 PAM: CHRM4 positive allosteric modulation; P08173; CHO-K1 hM4/Gqi5, Fluo-8 calcium fluorescence, ACh EC20; 0% = ACh EC20, 100% = maximal ACh; activation, % at 3 µM; actives 0.4% (n = 360,000); AID 624126;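 active = activation above its plate's cutoff, the mean activation of sample wells plus 3 SD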
CHRM5 antagonist: CHRM5 antagonism in calcium assay; P08912; CHO-hM5 cells, Fluo-8 calcium fluorescence, ACh EC80; inhibition, % at 3 µM; actives 0.59% (n = 360,000);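 active = inhibition above a per-plate cutoff, the mean of that plate's test compounds plus 3 SD, cut at about 27% in these data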
Target sequence (P08912 whole entry, looked up): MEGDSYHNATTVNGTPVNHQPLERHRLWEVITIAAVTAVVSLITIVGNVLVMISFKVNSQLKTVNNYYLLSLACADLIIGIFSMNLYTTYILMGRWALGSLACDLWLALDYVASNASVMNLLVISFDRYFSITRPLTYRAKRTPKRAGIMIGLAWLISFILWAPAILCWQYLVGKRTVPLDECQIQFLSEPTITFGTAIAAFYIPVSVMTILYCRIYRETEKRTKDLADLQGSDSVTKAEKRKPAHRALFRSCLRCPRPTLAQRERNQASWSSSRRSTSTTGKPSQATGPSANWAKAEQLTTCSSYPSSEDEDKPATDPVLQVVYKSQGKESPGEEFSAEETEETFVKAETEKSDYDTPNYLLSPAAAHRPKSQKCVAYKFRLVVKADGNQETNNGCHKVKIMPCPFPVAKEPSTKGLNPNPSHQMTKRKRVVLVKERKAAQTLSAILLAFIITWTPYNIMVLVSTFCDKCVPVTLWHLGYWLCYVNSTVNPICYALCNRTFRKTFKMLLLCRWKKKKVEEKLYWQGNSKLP
CHRM5 agonist: agonists of human muscarinic M5 receptor (CHRM5); P08912; CHO-K1 hM5 cells, Fluo-8 calcium fluorescence; 0% DMSO wells, 100% maximal acetylcholine response; activation, % at 3 µM; actives 0.19% (n = 360,000); AID 624037;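 active = activation above the run's mean over test compounds plus 3 SD, cut at about 23% in these data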;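 note: signal is peak over basal fluorescence ratio across the kinetic read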
CHRM5 PAM: CHRM5 positive allosteric modulation. P08912. CHO-K1 hM5, Fluo-8 calcium, ACh EC20 PAM; 0% = ACh EC20, 100% = ACh EC100. activation, % at 3 µM. actives 0.3% (n = 360,000). AID 624038;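 active = activation above the run cutoff, the mean activation of all test compounds plus 3 SD, cut at about 18% in these data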
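system = human M5 receptor in CHO-K1 cells | compound = one concentration, 3 µM final (nominal) | schedule = Post-acetylcholine fluorescence recording 140 s | signal = Fluo-8 calcium dye fluorescence, kinetic read | benchmarks = low control EC20 acetylcholine (0%), high control EC100 acetylcholine (100%) | repeats = singlicate, one well per test compound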
Large screens that a line does not name were inactive; ! = not active in a repeat.

Cc1onc(-c2ccccc2)c1C(=O)Nc1nnc(N(C)Cc2ccccc2)s1	M4 PAM 18
CCC(C)Sc1ccc(-c2nc3ccccn3c2NCc2ccccc2)cc1OC (centres undefined)	CHRM4 antagonist 29
CCNC(=O)C[C@@H]1CC[C@@H]2NC[C@@H](O)COC[C@H]2O1	none
O=S(=O)(NCC1CCCO1)c1ccc(-c2ccc(S(=O)(=O)NCC3CCCO3)cc2)cc1 (centres undefined)	CHRM5 antagonist 35
CCCCNc1c(-c2ccc(Sc3ccc(OC)cc3)cc2)nc2cc(C)ccn12	CHRM4 antagonist 43.6
O=C(NCc1cccnc1)OC1CC2CC1[C@H]1CCCCN1C2=O (some centres undefined)	none
CCc1ccc(N=C2NC(=O)/C(=C/c3cc(OC)c(O)c(OC)c3)S2)cc1	CHRM5 agonist 24
NC(=O)c1cccc2c(=O)oc3ccccc3c12	CHRM5 PAM 19
O=C(Nc1cc(C(=O)N2CCN(c3ccccc3O)CC2)ccc1Cl)c1cccs1	none
FC(F)(F)c1cccc(Cc2noc(CN3CCC(c4ccncc4)CC3)n2)c1	none
Cc1cccnc1C(NC(=O)C1CCN(CCCc2ccccc2)CC1)c1ccc(F)cc1 (centres undefined)	none
COc1cc(S(=O)(=O)NCc2ccncc2)ccc1Br	CHRM5 antagonist 35.3
O=C(O)/C=C/c1cn(-c2ccccc2)nc1-c1cccc([N+](=O)[O-])c1	none
NCC1CCC(C(=O)Oc2ccc(CCC(=O)O)cc2)CC1 (centres undefined)	CHRM5 agonist 24
CCCNC(=O)c1cccc(COc2ccccc2OC)c1	none
CC(C)(C)c1cc(C(=O)Nc2cccnc2)cc(C(=O)Nc2cccnc2)c1	none
COc1cc(NC(=O)CCc2nnc3ccc(N4CCOCC4)nn23)cc(OC)c1OC	none
CSc1nc(N)nc(SCC(=O)Nc2ccc(Cl)cc2)c1C#N	none
CCC(=O)Nn1cnc2c(c1=O)C1(CCCCC1)Cc1ccccc1-2	CHRM5 PAM 18
NCCNC[C@@H]1COC2(CCCCCCCCCCC2)O1	none
Cc1cc2c(cc1C)N(C(=O)CSc1nncn1C)C(C)(C)c1ssc(=S)c1-2	CHRM5 antagonist 34
Cc1ccc(N(CC(=O)N2CCN(Cc3ccccc3)CC2)S(C)(=O)=O)cc1C	none
Cc1cc(SCC(=O)N(C)CC(=O)Nc2ccc(F)cc2)nc2ccccc12	M4 PAM 21.0
CCc1nnc(NC(=O)c2ccc(S(=O)(=O)N(C)Cc3ccccc3)cc2)o1	M4 PAM 16.5
C=CCc1cc(OC)ccc1OCCN1CC(C)OC(C)C1 (centres undefined)	none
CCOC(=O)[C@]12CCC=C1N(Cc1ccc(Cl)cc1Cl)C(=O)[C@H](CC(=O)NCc1ccccc1)C2	none
CCCCC1CCC(c2nc(-c3ccccn3)no2)CC1 (centres undefined)	none
CC(=O)C[C@@H](O)CC(=O)[C@@H]1OC(=O)CC/C=C\Cc2ccccc21	M4 PAM 26
COc1ccc(N(C)S(=O)(=O)c2cccc(C(=O)OCC(=O)c3c(N)n(C)c(=O)n(C)c3=O)c2)cc1	CHRM4 antagonist 38
O=c1c2cc(Br)ccc2nc(-c2ccccc2)n1O	none
Cn1c(COc2ccccc2O)[n+](C)c2ccccc21	none
CCOC(=O)c1ccccc1NC(=O)COC(=O)Cc1ccccc1F	none
O=C1C=CC2(C=C1)O[C@H](Cc1ccccc1)[C@@H](Cc1ccccc1)O2	CHRM4 antagonist 62
CCOc1ccccc1OCCCC(=O)Nc1cc(S(=O)(=O)N2CCCCC2)ccc1C	none
CN1CCN(c2ccc(CNS(=O)(=O)c3ccc(F)cc3Cl)cc2)CC1	M4 PAM 19.6
CCN1/C(=C/c2sc(-c3ccccc3C)c[n+]2C)Sc2ccccc21	CHRM5 antagonist 36.9
OC(CCCN1CCCCC1)(c1ccccc1)c1ccc(C(F)(F)F)cc1 (centres undefined)	CHRM4 antagonist 49.8
CCCn1c(=S)[nH]c2cc(C(=O)N3CCN(c4ccccc4OC)CC3)ccc2c1=O	CHRM4 antagonist 39
Cc1ccc(S(=O)(=O)Oc2ccc(/C=C(/NC(=O)c3ccccc3)C(=O)Nc3ccccc3)cc2)cc1	CHRM4 antagonist 28.1
COc1ccc2[nH]c3c(NCCC4=CCCCC4)ncnc3c2c1	CHRM5 antagonist 32
O=C1NC(=Nc2cccc(O)c2)S/C1=C\c1cccc([N+](=O)[O-])c1	none
COc1ccc(-c2cc(CNc3nc(NCc4ccccc4OC)nc4ccsc34)on2)cc1	none
CSCCC(c1nc2ccccc2[nH]1)n1c(-c2ccc3ncccc3c2)nc2ccccc21 (centres undefined)	none
COC(=O)c1c(-c2ccccc2)oc2c1C(OCCO)CCC2 (centres undefined)	none
Cc1ccc(NC(=O)C2CCN(S(=O)(=O)c3ccc4c(c3)NC(=O)C(C)S4)CC2)cc1Cl (centres undefined)	CHRM4 antagonist 28.7, CHRM5 antagonist 28.2
O=c1[nH]c(C2CCN(S(=O)(=O)c3cccc(Cl)c3)CC2)nc2c1nnn2Cc1ccccc1	CHRM4 antagonist 96.1
CCOc1cc(/C=C(\C#N)C(=O)NCc2cccnc2)ccc1O	none
CCOc1ccccc1-n1c(N)c(C(N)=O)sc1=S	CHRM5 PAM 22.1
CC(C)(C)c1nnc(NC(=O)Nc2ccc(Cl)cc2)s1	none
O=C(Nc1ccc(F)cc1)c1nc(S(=O)(=O)Cc2ccccc2)ncc1Cl	CHRM4 antagonist 36
CCCC1CC(=O)NC1(C(=O)OCC)C(=O)OCC (centres undefined)	none
COCCNC(=O)C(c1ccc(F)cc1)N(C(=O)CCC(=O)Nc1ccccn1)c1ccc(C)cc1 (centres undefined)	M4 PAM 30, CHRM5 antagonist 29
O=C(Cc1cc(=O)[nH][nH]1)N/N=C/c1c(Cl)cccc1Cl	none
CC1=CC(C)C(C[N+]2(C)CCCCC2)C(C)C1 (centres undefined)	none
O=C(NCc1ccc(Br)cc1)OC1CC2CC1[C@H]1CCCCN1C2=O (some centres undefined)	none
COc1ccc(C(=O)C[n+]2ccc3c(c2)nnn3-c2ccccc2)cc1	none
O=C(NC(NNc1ccc([N+](=O)[O-])cc1)(C(F)(F)F)C(F)(F)F)c1ccccc1Cl	none
CC/C(CC(C)(C)c1ccccc1)=N\O	none
CCC(C(=O)NCCCN(CC)Cc1ccccc1)n1nc(C)c2sc3ccccc3c2c1=O (centres undefined)	none

Source: PubChem
